# Measured values: ChEMBL document CHEMBL4364268, “Carvacrol prodrugs as novel antimicrobial agents” (Eur J Med Chem, 2019)
# Assays:
# Candida albicans [1] = assay: Antifungal activity against Candida albicans after 24 hrs by EUCAST method; format: functional
# [2] = Aqueous solubility of compound at 50 mg after 1 hr by HPLC analysis; format: physicochemical; details: water
# [3] = n-Octanol/water partition coefficient, log P of compound by HPLC analysis; format: physicochemical
# [4] = Stability in human plasma by HPLC analysis; format: ADME, cell-free
# How it was run: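 Compound stock was added to 80% human plasma (diluted with 0.02 M phosphate buffer, pH 7.4) at 37 °C. Samples taken over time were stopped with 0.01 M HCl in methanol and centrifuged 5 min at 5000 g. Supernatant was analysed by HPLC-UV at 274 nm (C18, water/ACN + 0.1% TFA, isocratic, 1 mL/min).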
# Blood = assay: Antioxidant activity in human blood assessed as total antioxidant capacity at 10 uM after 48 hrs (reference value: 6.3 +/- 0.5); format: functional
# Candida albicans [5] = assay: Antifungal activity against Candida albicans ATCC 10231 assessed as zone of inhibition by disc diffusion method; format: functional
# How it was run: (§1)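 Disc diffusion on potato dextrose medium with 0.8% agar against Candida strains. Fluconazole and amphotericin B served as positive controls. Inhibition zone was measured in mm.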
# [6] = tested on: Staphylococcus epidermidis; assay: Antibacterial activity against Staphylococcus epidermidis incubated for 18 to 24 hrs by CLSI-based broth microdilution method; format: functional
# Candida tropicalis = assay: Antifungal activity against Candida tropicalis KUEN 1025 assessed as zone of inhibition by disc diffusion method; format: functional; how it was run: as §1
# Acinetobacter baumannii = assay: Antibacterial activity against Acinetobacter baumannii incubated for 18 to 24 hrs by CLSI-based broth microdilution method; format: functional
# Nakaseomyces glabratus = assay: Antifungal activity against Candida glabrata ATCC 2001 assessed as zone of inhibition by disc diffusion method; format: functional; how it was run: as §1
# Staphylococcus aureus = assay: Antibacterial activity against Staphylococcus aureus incubated for 18 to 24 hrs by CLSI-based broth microdilution method; format: functional
# Streptococcus agalactiae = assay: Antibacterial activity against Streptococcus agalactiae incubated for 18 to 24 hrs by CLSI-based broth microdilution method; format: functional
# Enterococcus faecalis = assay: Antibacterial activity against Enterococcus faecalis incubated for 18 to 24 hrs by CLSI-based broth microdilution method; format: functional
# Pseudomonas aeruginosa = assay: Antibacterial activity against Pseudomonas aeruginosa incubated for 18 to 24 hrs by CLSI-based broth microdilution method; format: functional
# Klebsiella pneumoniae = assay: Antibacterial activity against Klebsiella pneumoniae incubated for 18 to 24 hrs by CLSI-based broth microdilution method; format: functional
# Candida parapsilosis = assay: Antifungal activity against Candida parapsilosis ATCC 22019 assessed as zone of inhibition by disc diffusion method; format: functional; how it was run: as §1
# Escherichia coli = assay: Antibacterial activity against Escherichia coli incubated for 18 to 24 hrs by CLSI-based broth microdilution method; format: functional
# Streptococcus pyogenes = assay: Antibacterial activity against Streptococcus pyogenes incubated for 18 to 24 hrs by CLSI-based broth microdilution method; format: functional
# Candida dubliniensis = assay: Antifungal activity against Candida dubliniensis CBS7987 assessed as zone of inhibition by disc diffusion method; format: functional; how it was run: as §1
# Streptococcus pneumoniae = assay: Antibacterial activity against Streptococcus pneumoniae incubated for 18 to 24 hrs by CLSI-based broth microdilution method; format: functional
smiles,measurement,setting,value
CC(C)=CCC[C@@H](C)CC(=O)Oc1cc(C(C)C)ccc1C,MIC,Candida albicans [1],> 6400 µg/mL
Cc1ccc(C(C)C)cc1OC(=O)CCCC(=O)N[C@@H](Cc1c[nH]cn1)C(=O)O,solubility at 1 h,[2],3330 µg/mL
same,logP,[3],< 2.4
same,MIC,Candida albicans [1],> 6400 µg/mL
Cc1ccc(C(C)C)cc1OC(=O)CCCC(=O)NCC(=O)O,MIC,Candida albicans [1],> 6400 µg/mL
CC(C)=CCC/C(C)=C/COc1cc(C(C)C)ccc1C,K,[4],0.1716 h⁻¹
Cc1ccc(C(C)C)cc1OC(=O)CCC(=O)N[C@@H](Cc1c[nH]cn1)C(=O)O,logP,[3],< 2.4
same,MIC,Candida albicans [1],> 6400 µg/mL
O=C1O[C@H]([C@@H](O)CO)C(O)=C1O [ASCORBIC ACID],Activity,Blood,19.4
CC(C)=CC(=O)Oc1cc(C(C)C)ccc1C,MIC,Candida albicans [1],> 6400 µg/mL
Cc1ccc(C(C)C)cc1OC(=O)CCCC(=O)NCCN.Cl,MIC,Candida albicans [1],> 6400 µg/mL
Cc1ccc(C(C)C)cc1OC(=O)CCCC(=O)O,MIC,Candida albicans [1],> 6400 µg/mL
Cc1ccc(C(C)C)cc1OC(=O)CCC(=O)NCC(=O)O,MIC,Candida albicans [1],6400 µg/mL
Cc1ccc(C(C)C)cc1OC(=O)CCC(=O)N[C@@H](CCCNC(=N)N)C(=O)O,MIC,Candida albicans [1],> 6400 µg/mL
CC(C)=CCOc1cc(C(C)C)ccc1C,K,[4],0.0294 h⁻¹
Cc1ccc(C(C)C)cc1OC(=O)CCCC(=O)N[C@@H](CCCCN)C(=O)O,MIC,Candida albicans [1],> 6400 µg/mL
Cc1ccc(C(C)C)cc1OC(=O)CCC(=O)N[C@@H](CCCCN)C(=O)O,MIC,Candida albicans [1],> 6400 µg/mL
OC(Cn1cncn1)(Cn1cncn1)c1ccc(F)cc1F [FLUCONAZOLE],MIC,Candida albicans [1],250 µg/mL
Cc1ccc(C(C)C)cc1O [CARVACROL],inhibition zone (IZ),Candida albicans [5],9 mm
same,MIC,[6],256 µg/mL
same,MIC50,[6],256 µg/mL
same,MIC90,[6],256 µg/mL
same,inhibition zone (IZ),Candida tropicalis,10 mm
same,MIC,Acinetobacter baumannii,64 to 256 µg/mL
same,MIC50,Acinetobacter baumannii,128 µg/mL
same,MIC90,Acinetobacter baumannii,256 µg/mL
same,inhibition zone (IZ),Nakaseomyces glabratus,8 mm
same,MIC,Staphylococcus aureus,256 µg/mL
same,MIC50,Staphylococcus aureus,256 µg/mL
same,MIC90,Staphylococcus aureus,256 µg/mL
same,logP,[3],3.5
same,MIC,Streptococcus agalactiae,256 to 512 µg/mL
same,MIC50,Streptococcus agalactiae,256 µg/mL
same,MIC90,Streptococcus agalactiae,512 µg/mL
same,MIC,Enterococcus faecalis,128 to 512 µg/mL
same,MIC50,Enterococcus faecalis,256 µg/mL
same,MIC90,Enterococcus faecalis,256 µg/mL
same,MIC,Pseudomonas aeruginosa,≥ 512 µg/mL
same,MIC50,Pseudomonas aeruginosa,> 512 µg/mL
same,MIC90,Pseudomonas aeruginosa,> 512 µg/mL
same,MIC,Klebsiella pneumoniae,512 µg/mL
same,MIC50,Klebsiella pneumoniae,512 µg/mL
same,MIC90,Klebsiella pneumoniae,512 µg/mL
same,inhibition zone (IZ),Candida parapsilosis,7 mm
same,MIC,Escherichia coli,256 µg/mL
same,MIC50,Escherichia coli,256 µg/mL
same,MIC90,Escherichia coli,256 µg/mL
same,MIC,Streptococcus pyogenes,64 to 256 µg/mL
same,MIC50,Streptococcus pyogenes,128 µg/mL
same,MIC90,Streptococcus pyogenes,256 µg/mL
same,MIC,Candida albicans [1],1250 µg/mL
same,inhibition zone (IZ),Candida dubliniensis,7 mm
same,MIC,Streptococcus pneumoniae,64 to 256 µg/mL
same,MIC50,Streptococcus pneumoniae,128 µg/mL
same,MIC90,Streptococcus pneumoniae,256 µg/mL
Cc1ccc(C(C)C)cc1OC(=O)CCCC(=O)N[C@@H](CCCNC(=N)N)C(=O)O,MIC,Candida albicans [1],> 6400 µg/mL
Cc1ccc(C(C)C)cc1OC(=O)CCCC(=O)NCCN(C)C.Cl,MIC,Candida albicans [1],> 6400 µg/mL
C[C@@H]1[C@H](O)[C@@H](C)/C=C/C=C/C=C/C=C/C=C/C=C/C=C/[C@H](O[C@@H]2O[C@H](C)[C@@H](O)[C@H](N)[C@@H]2O)C[C@@H]2O[C@](O)(C[C@@H](O)C[C@@H](O)[C@H](O)CC[C@@H](O)C[C@@H](O)CC(=O)O[C@H]1C)C[C@H](O)[C@H]2C(=O)O [AMPHOTERICIN B],inhibition zone (IZ),Candida albicans [5],10 mm
same,inhibition zone (IZ),Candida tropicalis,10 mm
same,inhibition zone (IZ),Nakaseomyces glabratus,12 mm
same,inhibition zone (IZ),Candida parapsilosis,9 mm
same,inhibition zone (IZ),Candida dubliniensis,10 mm
CC(C)=CCC/C(C)=C/CC/C(C)=C/COc1cc(C(C)C)ccc1C,MIC,Candida albicans [1],> 6400 µg/mL
Cc1ccc(C(C)C)cc1OC(=O)CCC(=O)NCCN(C)C.Cl,MIC,Candida albicans [1],> 6400 µg/mL
CC(C)=CCC/C(C)=C/C(=O)Oc1cc(C(C)C)ccc1C,MIC,Candida albicans [1],> 6400 µg/mL
Cc1ccc(C(C)C)cc1OC(=O)CCC(=O)NCCN.Cl,MIC,Candida albicans [1],3200 µg/mL
